Results published in ChEMBL document CHEMBL1649533, “GES-11, a novel integron-associated GES variant in Acinetobacter baumannii” (2009).
Converted amounts (≈) assume the structure as drawn.

Experiments:
Assay type in all cases: functional
Acinetobacter baumannii [1] = assay: Antibacterial activity against Acinetobacter baumannii BM4674 isolated from the tibia fracture of a patient by Etest method
In short: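 MICs read by Etest gradient strips on Mueller-Hinton agar against the clinical isolate (Nancy, France, September 2008); reported in μg/ml and interpreted with Comité de l'Antibiogramme de la Société Française de Microbiologie breakpoints.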

Acinetobacter baumannii [2] = assay: Antibacterial activity against Acinetobacter baumannii BM4652
In short: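 MIC by Etest on Mueller-Hinton agar; interpretation by Comité de l'Antibiogramme de la Société Française de Microbiologie breakpoints. A. baumannii BM4652 is the recipient strain used in conjugation with BM4674 (solid medium; transconjugants selected on apramycin 80 μg/ml plus ceftazidime 16 μg/ml). MIC values in μg/ml.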

Acinetobacter baumannii [3] = assay: Antibacterial activity against Acinetobacter baumannii BM4652 harboring plasmid IP847
Escherichia coli [4] = assay: Antibacterial activity against Escherichia coli Top10
Escherichia coli [5] = assay: Antibacterial activity against ESBL-positive Escherichia coli Top10 harboring plasmid AT517
Escherichia coli [6] = assay: Antibacterial activity against […] OmpF and OmpC porin-deficient Escherichia coli HB4
Escherichia coli [7] = assay: Antibacterial activity against […] OmpF and OmpC porin-deficient Escherichia coli HB4 harboring plasmid AT517

Compound	MIC (Acinetobacter baumannii [1]) [µg/mL]	MIC (Acinetobacter baumannii [2]) [µg/mL]	MIC (Acinetobacter baumannii [3]) [µg/mL]	MIC (Escherichia coli [4]) [µg/mL]	MIC (Escherichia coli [5]) [µg/mL]	MIC (Escherichia coli [6]) [µg/mL]	MIC (Escherichia coli [7]) [µg/mL]
C[C@H]1[C@H](NC(=O)/C(=N\OC(C)(C)C(=O)O)c2csc(N)n2)C(=O)N1S(=O)(=O)O [AZTREONAM]	> 256	1 (≈ 2.3 µM)	> 256	0.125 (≈ 0.287 µM)	24 (≈ 55.1 µM)	0.75 (≈ 1.72 µM)	48 (≈ 110 µM)
CO/N=C(\C(=O)N[C@@H]1C(=O)N2C(C(=O)[O-])=C(C[N+]3(C)CCCC3)CS[C@H]12)c1csc(N)n1 [CEFEPIME]	> 256	0.19 (≈ 0.395 µM)	64 (≈ 133 µM)	0.032 (≈ 0.0666 µM)	2 (≈ 4.16 µM)	0.5 (≈ 1.04 µM)	96 (≈ 200 µM)
CO/N=C(\C(=O)N[C@@H]1C(=O)N2C(C(=O)O)=C(COC(C)=O)CS[C@H]12)c1csc(N)n1 [CEFOTAXIME]	> 256	1 (≈ 2.2 µM)	> 256	0.064 (≈ 0.141 µM)	> 256	0.5 (≈ 1.1 µM)	> 256
CO[C@@]1(NC(=O)Cc2cccs2)C(=O)N2C(C(=O)O)=C(COC(N)=O)CS[C@@H]21 [CEFOXITIN]	192 (≈ 449 µM)	8 (≈ 18.7 µM)	12 (≈ 28.1 µM)	6 (≈ 14 µM)	6 (≈ 14 µM)	96 (≈ 225 µM)	> 256
CC(C)(O/N=C(\C(=O)N[C@@H]1C(=O)N2C(C(=O)[O-])=C(C[n+]3ccccc3)CS[C@H]12)c1csc(N)n1)C(=O)O [CEFTAZIDIME]	> 256	1.5 (≈ 2.74 µM)	> 256	0.75 (≈ 1.37 µM)	> 256	0.5 (≈ 0.915 µM)	> 256
C[C@@H](O)[C@H]1C(=O)N2C(C(=O)O)=C(SCCNC=N)C[C@H]12 [IMIPENEM ANHYDROUS]	4 (≈ 13.4 µM)	0.125 (≈ 0.418 µM)	0.75 (≈ 2.51 µM)	0.19 (≈ 0.635 µM)		0.125 (≈ 0.418 µM)	8 (≈ 26.7 µM)
C[C@@H](O)[C@H]1C(=O)N2C(C(=O)O)=C(S[C@@H]3CN[C@H](C(=O)N(C)C)C3)[C@H](C)[C@H]12 [MEROPENEM]	6 (≈ 15.6 µM)	0.064 (≈ 0.167 µM)	1.5 (≈ 3.91 µM)	0.016 (≈ 0.0417 µM)	0.047 (≈ 0.123 µM)	0.25 (≈ 0.652 µM)	4 (≈ 10.4 µM)
